Experimental data reported in paper PMC11293135 (Journal of Nanobiotechnology, 2024).
Where a name gives a salt, the structure may show the parent alone. Each block holds one molecule with its values, some of them ahead of it.

Tests used:
DCs from TDLNs = assay: DC maturation in TDLNs by flow cytometry; type: in vivo, BALB/c mice; details: mean ± SD, n = 5
Procedure, shortened: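 Female BALB/c mice (5–6 weeks) received 1.0 × 10^6 4T1 cells s.c. in the flank. Once tumors reached ~150 mm3, click groups got azido-sugar 40 mg/kg i.p. daily for 3 days and others got PBS. All groups then received 5 mg/kg i.v. every 7 days (n = 5). TDLNs were digested with collagenase IV (37 °C, 1 h) and strained at 70 μm. Mature DCs were gated CD40+CD80+MHC II+CCR7+. Mean ± SD reported.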

PD-L1 = details: DOX treatment; ref [41], [42]; cited from earlier work
4T1 tumor-bearing mice [1] = assay: Treatment-related toxicity; type: in vivo, BALB/c mice; details: 5 mg/kg
Procedure, shortened: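 Female BALB/c mice bearing ~150 mm3 s.c. 4T1 tumors were split into 5 groups (n = 5). Click groups were pretreated with azido-sugar 40 mg/kg i.p. daily for 3 days; others received PBS. Treatments at 5 mg/kg i.v. were given every 7 days. Body weight was recorded every 2 days for 14 days. Major organs were fixed in 4% paraformaldehyde, paraffin-embedded, and H&E stained.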

4T1 tumor-bearing mice [2] = assay: In vivo MR-T1 mapping imaging; design: species or system BALB/c mice; details: by 3 h post-injection, 1 mg/kg i.v., n = 3
Procedure, shortened: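 4T1 flank tumors were raised in female BALB/c mice (1.0 × 10^6 cells s.c.), n = 3 per group. The click group received azido-sugar 40 mg/kg i.p. once daily for 3 days; the other groups received PBS. Mice were then injected i.v. with 150 μL (1 mg/kg) of Gd probe or Gd-DOTA. T1 mapping was done before injection and at 1, 2, 3 and 4 h, and tumor 1/T1 values were quantified.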

4T1 cells = assay: In vitro cytotoxicity, CCK-8 assay; type: cell-based, murine; details: concentrations up to 50 μM, three days
Procedure, shortened: (§1)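 4T1 and HC11 cells were grown in RPMI-1640 with 10% FBS at 37 °C and 5% CO2. Cells were exposed to the azido-sugar test compound at 0–50 μM for 3 days. Viability was read by CCK-8.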

HC11 cells = assay: In vitro cytotoxicity, CCK-8 assay; type: cell-based, mouse; details: concentrations up to 50 μM, three days
Procedure, shortened: as §1

Compound: COc1cccc2c1C(=O)c1c(O)c3c(c(O)c1C2=O)C[C@@](O)(C(=O)CO)C[C@@H]3O[C@H]1C[C@H](N)[C@H](O)[C@H](C)O1 [DOX, Doxorubicin hydrochloride]
MHC-II expression in TDLNs (DCs from TDLNs): 45.04 ± 1.85%
PD-L1 expression of 4T1 cells (PD-L1): elevation in PD-L1 expression
Body weight change (4T1 tumor-bearing mice [1]; measured every two days for 14 days, n = 5): severe weight loss
H&E analyses on major organs compared to PBS-treated mice (4T1 tumor-bearing mice [1]; end of antitumor study): substantial damage

Tumor MR signal (4T1 tumor-bearing mice [2]): returned to baseline levels
Compound: O=C([O-])CN1CCN(CC(=O)[O-])CCN(CC(=O)[O-])CCN(CC(=O)[O-])CC1.[Gd+3] [Gd-DOTA]

Compound: CC(=O)OC[C@H]1OC(OC(C)=O)[C@@H](NC(=O)CN=[N+]=[N-])[C@@H](OC(C)=O)[C@@H]1OC(C)=O (stereo partly shown) [Ac4ManNAz, tetraacetyl-N-azidoacetylmannosamine]
Cytotoxicity to 4T1 cells (4T1 cells): no significant harm
Cytotoxicity to HC11 cells (HC11 cells): no significant harm
